Results collected from several papers.
Target: Casein kinase II subunit alpha (CSNK2A1, Homo sapiens, UniProt P68400)

| SMILES | effect on | technique | tested at | remaining binding [%] |
| --- | --- | --- | --- | --- |
| CN(C)c1nccc(-c2cnc3ncccn23)n1 | binding | – | 1 µM | 47 |
| CC1=C(C#N)[C@@H](c2ccc3[nH]nc(C)c3c2)C(C#N)=C(c2ccc(Cl)cc2)N1 | cell-free assay | competition with immobilised ligand | 1 µM | 100 |
| COc1ccnn2ncc(-c3ccnc(N(C)C)n3)c12 | binding | – | 1 µM | 74 |
| CCC(=O)N[C@H]1CC[C@@H](C(=O)N(C)c2ccc(-c3nc4ccccc4o3)cc2)C1 | cell-free assay | competition with immobilised ligand | 1 µM | 74 |
| CN(C)c1ncc(F)c(-c2cnn3ncccc23)n1 | binding | – | 1 µM | 100 |
| CNC(=O)[C@@H]1CC[C@@H](n2c(-c3ccc4cnccc4c3)nc3ccc(C(=O)NCc4cccc(C(N)=O)c4)cc32)C1 | binding | competition with immobilised ligand | 1 µM | 94 |
| N[C@@H]1CCN(c2nccc(-c3cnn4ncccc34)n2)C1 | binding | – | 1 µM | 52 |
| C[C@@H](c1ccc(-n2cnc3c(N)ncnc32)cc1)N1CCc2nn(C)c(Cc3ccccc3)c2C1=O | binding | competition with immobilised ligand | 0.1 µM | 73 |
| CCN1CCN(Cc2ccc(C(=O)Nc3ccc(C)c(Oc4ccc5c(c4)CC(=O)N5)c3)cc2C(F)(F)F)CC1 | binding | competition with immobilised ligand | 1 µM | 100 |
| O=C1NC(c2ccccn2)Sc2ccccc21 (stereo not drawn) | cell-free assay | competition with immobilised ligand | 1 µM | 61 |
| O=C(c1ccc(Nc2ncc(Cl)c(-c3cc4ccccc4s3)n2)cc1)N1CCC(N2CCCC2)CC1 | binding | competition with immobilised ligand | 1 µM | 0.9 |
| O=C(NCC1CCOCC1)c1n[nH]cc1NC(=O)c1c(F)cccc1F | binding | competition with immobilised ligand | 1 µM | 59 |
| CC(=O)c1c(NS(C)(=O)=O)c2cc(-c3ccc(Cl)cc3)c(-c3ccc(Cl)cc3Cl)nc2n(C)c1=O | cell-free assay | competition with immobilised ligand | 1 µM | 92 |
| c1cnn2ncc(-c3ccnc(N4CCC45COC5)n3)c2c1 | binding | – | 1 µM | 40 |
| COc1cnc(Nc2cccc(S(N)(=O)=O)c2)nc1N1CCN(c2ccccc2)C(=O)C1 | binding | competition with immobilised ligand | 1 µM | 68 |
| O=C(NCCCN1CCOCC1)c1ccc(Nc2ncc(Cl)c(-c3ccc(Cl)s3)n2)cc1 | binding | competition with immobilised ligand | 1 µM | 4 |
| C=CC(=O)N1CCC(C(=O)NCC(=O)N2CCN(c3nc(-c4cnc(N)nc4C(F)F)nc(N4CCOCC4)n3)CC2)CC1 | binding | competition with immobilised ligand | 1 µM | 75 |
| Cc1cc(-n2nc(Cc3cc(F)cc(C(F)(F)F)c3)nc2C)ccc1C(N)=O | cell-free assay | competition with immobilised ligand | 1 µM | 100 |
| O=C(c1ccc(Nc2ncc(Cl)c(-c3ccc(Cl)s3)n2)cc1)N1CCC(N2CCCC2)CC1 | binding | competition with immobilised ligand | 1 µM | 0.9 |
| F[C@@H]1CCN(c2nccc(-c3cnn4ncccc34)n2)C1 | binding | – | 1 µM | 58 |
| COc1cc(-c2cn(C3CCc4c(F)cccc4N(CC(F)(F)F)C3=O)nn2)ccc1-n1cnc(C)c1 (stereo not drawn) | cell-free assay | competition with immobilised ligand | 1 µM | 100 |
